The full list was thinned out, with hits kept by preference.
Yeast eIF2B: GCN4-lacZ reporter reduction in eIF2B-epsilon mutant yeast, primary screen, S. cerevisiae, eIF2B-epsilon R284H, Beta-Glo luminescence. inhibition, % at 25 µM (by protocol). hit rate 0.91% among 27,000. AID 688, 2007;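 active = mutant luminescence inhibited past about 50% while wild type luminescence and mutant growth stay under set limits, limit read from the data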
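Material: yeast eIF2B-epsilon R284H mutant carrying GCN4–beta-galactosidase fusion. Medium: YPD yeast growth medium. Incubation: 16 h growth with compound at 30 °C, 90 min Beta-Glo step. Signal: Beta-Glo luminescence plus absorbance at 595 nm. Evaluation: % inhibition of reporter signal and growth versus controls. Doses: 25 µM single dose.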
Numbers stand for hits; – = inactive.

SMILES | Yeast eIF2B
Cc1ccc2c(c1)CNc1ccccc1O2 | –
Cc1cccc(CN(C)C)c1OC(=O)N(C)C | –
CCOc1ccc(N=C2SCCCN2C)cc1 | –
Nc1c(C(=O)NC2CCCC2)c2nc3ccccc3nc2n1CC1CCCO1 (stereo not given) | –
OC1(c2ccccc2F)CC2CCC(C1)N2CCN1CCOCC1 (stereo not given) | –
CCn1ncc(/C=C2/CC3C4CC=C5CC(O)CCC5(C)C4CCC3(C)C2=O)c1C (stereo not given) | –
CN(C)Cc1ccccc1OC(=O)N(C)C | –
CN(C)C(=O)Oc1ccc(OC(=O)c2ccccc2)cc1 | 51
c1ccc2c(c1)CNc1ccccc1O2 | 57
Cc1ccc(-c2nc(N(C)C3CCN(C)CC3)c3ccccc3n2)cc1 | –
